Each block holds one compound with its values, some of them ahead of it.
Legend:
Homo sapiens [1] = species: Homo sapiens; experiment: Inhibition potency against primary wave responses to epinephrine; type: functional, organism-based; settings: read-out: pA2 (converted)
Homo sapiens [2] = species: Homo sapiens; experiment: Log concentration that produces maximum response against epinephrine-induced platelet aggregation (primary wave AGG); type: functional, organism-based
Homo sapiens [3] = species: Homo sapiens; experiment: Effective concentration for secondary wave aggregation was determined; type: functional, organism-based
Homo sapiens [4] = species: Homo sapiens; experiment: Effective concentration for primary wave aggregation was determined; type: functional, organism-based
Procedure, shortened: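 Citrated (9:1) platelet-rich plasma from medication-free human donors. Compound given alone to platelets preincubated 1 min with 1 mM aspirin. Born turbidometric aggregation, maximal change in light transmittance amplitude. EC50 taken from individual plots of percent response versus log concentration. Values in parentheses give number of experiments.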

Homo sapiens [5] = species: Homo sapiens; experiment: Log concentration that produces maximum response against epinephrine-induced platelet aggregation; type: functional, organism-based
Homo sapiens [6] = species: Homo sapiens; experiment: Inhibitory concentration of compound against primary aggregation of induced by R-8; type: functional, organism-based
Homo sapiens [7] = species: Homo sapiens; experiment: Inhibition of ADP by the compound in response of AGG; type: functional, organism-based
Procedure, shortened: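 The drug was added 1 min before ADP, used at the minimum concentration giving maximal aggregation, in citrated human platelet-rich plasma from medication-free donors. Born turbidometric aggregometry was used. IC50 came from the maximal change in light transmittance after 6 min, using percent inhibition versus log concentration plots. Data are from 3–5 preparations.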

Homo sapiens [8] = species: Homo sapiens; experiment: Inhibition of Arachidonic acid by the compound in response of AGG; type: functional, organism-based
Procedure, shortened: (§1)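 Human platelet-rich plasma from medication-free volunteers, citrate anticoagulated (9:1). Inducer at the minimum concentration giving maximal aggregation. Inhibitor added 1 min before inducer. Turbidometric (Born) aggregation read as the maximal change in light-transmittance amplitude after 4 min. U46619 runs include 1 mM aspirin. IC50 taken from percent inhibition vs log concentration plots; 3–5 preparations.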

[9] = target: Serotonin (5-HT) receptor; experiment: Inhibition of Arachidonic acid by the compound in response of SEC; type: functional, Homo sapiens
Procedure, shortened: (§2)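 Inducer at the minimum concentration giving maximal aggregation; inhibitor added 1 min before it. Dense-granule secretion measured as release of radioactivity. U46619 runs include 1 mM aspirin. IC50 from percent inhibition vs log concentration; 3–5 preparations.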

[10] = target: Serotonin (5-HT) receptor; experiment: Inhibition of U-46,619 + phentolamine by the compound in response of SEC; type: functional, Homo sapiens
Procedure, shortened: (§3)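 Phentolamine 1 μM added 1 min before the test drug and 2 min before the inducer (AA or U46619, at minimum maximally effective concentration). Aspirin 1 mM in U46619 runs. Secretion read as radioactivity release. IC50 from percent inhibition vs log concentration; 3–5 preparations.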

Homo sapiens [11] = species: Homo sapiens; experiment: Inhibition of U-46,619 + phentolamine by the compound in response of AGG; type: functional, organism-based
Procedure, shortened: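 Human citrated platelet-rich plasma was incubated with 1 mM aspirin. Phentolamine (1 μM) was added 1 min before the drug and 2 min before U46619, used at the minimal maximally-aggregating concentration. Turbidometric aggregation was followed, and IC50 was based on the maximal transmittance change at 4 min, from percent inhibition versus log concentration plots. Data are from 3–5 preparations.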

[12] = target: Serotonin (5-HT) receptor; experiment: Inhibition of ADP by the compound in response of SEC; type: functional, Homo sapiens; procedure, shortened: as §2
[13] = target: Serotonin (5-HT) receptor; experiment: Inhibition of AA+phentolamine by the compound in response of SEC; type: functional, Homo sapiens; procedure, shortened: as §3
Homo sapiens [14] = species: Homo sapiens; experiment: Stimulatory activity against serotonin secretion (SEC).; type: functional, organism-based
[15] = target: Serotonin (5-HT) receptor; experiment: Inhibition of U-46,619 by the compound in response of SEC; type: functional, Homo sapiens; procedure, shortened: as §2
Homo sapiens [16] = species: Homo sapiens; experiment: Inhibition of U-46,619 by the compound in response of AGG; type: functional, organism-based; procedure, shortened: as §1
Homo sapiens [17] = species: Homo sapiens; experiment: Inhibition of AA+phentolamine by the compound in response of AGG; type: functional, organism-based
Procedure, shortened: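 Citrated platelet-rich plasma from medication-free human volunteers was read by Born turbidometric aggregometry. Phentolamine (1 μM) was added 1 min before the drug and 2 min before arachidonic acid, used at the minimum concentration giving maximal aggregation. IC50 was taken from the maximal change in light transmittance after 4 min, read from percent inhibition versus log concentration plots. Data are from 3–5 preparations.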

SMILES: Oc1ccc(C[C@H]2CNC=N2)cc1O
Kb (Homo sapiens [1]): 3.24 µM

EC50 (Homo sapiens [2]): 5.13 µM
EC50 (Homo sapiens [3]): 4.89 µM
EC50 (Homo sapiens [4]): 5.03 µM
SMILES: Oc1ccc(C[C@@H]2CNC=N2)cc1O

EC50 (Homo sapiens [5]): 38.9 µM
SMILES: Oc1ccc(C(O)c2ncc[nH]2)cc1O (configuration not stated)

IC50 (Homo sapiens [6]): 1100 nM
SMILES: COC(=O)[C@@H]1[C@H]2C[C@H]3c4[nH]c5ccccc5c4CCN3C[C@@H]2CC[C@@H]1O [YOHIMBINE]

SMILES: Cl.Oc1ccc(Cc2ncc[nH]2)cc1O
IC50 (Homo sapiens [7]): 263 µM
IC50 (Homo sapiens [8]): 661 µM
Log IC50 [9]: -3.18
Log IC50 [10]: -3.09
IC50 (Homo sapiens [11]): 741 µM
Log IC50 [12]: -3.46
Log IC50 [13]: -3.79
IC50 (Homo sapiens [14]): 36.3 µM
Log IC50 [15]: -2.81
IC50 (Homo sapiens [16]): 1.62 mM
IC50 (Homo sapiens [17]): 145 µM
